Experiments:
Type in all cases: functional
Conditions in all cases: read-out: DIZ
Xanthomonas oryzae = assay: Antibacterial activity against Xanthomonas oryzae at 10 ug/disc after 24 hrs by disc diffusion method
Escherichia coli = assay: Antibacterial activity against Escherichia coli at 10 ug/disc after 24 hrs by disc diffusion method
Summary of the method: (§1)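 Disc diffusion assay. Discs were held at 4 °C for 2 h so the compounds could diffuse, then incubated at 28 °C. Inhibition zone diameters were measured in mm after 24 h. Each compound was tested in triplicate.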

[1] = Antibacterial activity against Xanthomonas campestris pvs. at 10 ug/disc after 24 hrs by disc diffusion method; summary of the method: as §1
Bacillus subtilis = assay: Antibacterial activity against Bacillus subtilis at 10 ug/disc after 24 hrs by disc diffusion method; summary of the method: as §1
Pseudomonas fluorescens = assay: Antibacterial activity against Pseudomonas fluorescens at 10 ug/disc after 24 hrs by disc diffusion method; summary of the method: as §1

| SMILES | zone of inhibition at 10 µg/disc (Xanthomonas oryzae) [mm] | zone of inhibition at 10 µg/disc (Escherichia coli) [mm] | zone of inhibition at 10 µg/disc [1] [mm] | zone of inhibition at 10 µg/disc (Bacillus subtilis) [mm] | zone of inhibition at 10 µg/disc (Pseudomonas fluorescens) [mm] |
| --- | --- | --- | --- | --- | --- |
| COC(=O)[C@H](CCCCNC(=S)Nc1ccccc1C)NC(=O)CCCc1nc2ccccc2c(=O)[nH]1 | 24 | 23 | 25 | 22 | 23 |
| COC(=O)[C@H](CCCCNC(=O)OC(C)(C)C)NC(=O)CCc1nc2ccccc2c(=O)[nH]1 | 12 | 9 | 12 | 8 | 11 |
| O=C(CCCc1nc2ccccc2c(=O)[nH]1)N[C@@H](CCCCNC(=O)Nc1ccc(Cl)cc1)C(=O)O | 29 | 28 | 28 | 29 | 30 |
| COC(=O)[C@H](CCCCNC(=O)Nc1cccc(F)c1)NC(=O)CCc1nc2ccccc2c(=O)[nH]1 | 36 | 36 | 37 | 35 | 36 |
| Cc1ccccc1NC(=S)NCCCC[C@H](NC(=O)CCc1nc2ccccc2c(=O)[nH]1)C(=O)O | 28 | 23 | 28 | 23 | 25 |
| CC(=O)NCCCC[C@H](NC(=O)CCCc1nc2ccccc2c(=O)[nH]1)C(=O)O | 12 | 11 | 14 | 10 | 10 |

Source: ChEMBL document CHEMBL1782031, “Urea/thiourea derivatives of quinazolinone-lysine conjugates: synthesis and structure-activity relationships of a new series of antimicrobials” (2011)
